Measurements published in the RNAGym collection of RNA variant scans (doi:10.1002/anie.201605470).

B1: Osa-1-4 twister ribozyme (parent)
chain: CCGCCUAACACUGCCAAUGCCGGUCCCAAGCCCGGAUAAAAGUGGAGGGGGCGG

Variants of: B1
Test: self-cleavage, relative activity (ratio to wild type); higher = more cleavage; co-transcriptional
Method in brief: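 Relative activity is the fraction cleaved divided by that of the wild-type ribozyme. The library came from a DNA template for a 54-nucleotide Oryza sativa twister ribozyme, doped at the 48 positions downstream of the cleavage site with 97 % wild-type base and 1 % of each other base. After 2 h of in vitro transcription at 37 °C with co-transcriptional self-cleavage, the RNA was reverse-transcribed with a template-switching oligonucleotide, amplified by PCR and deep-sequenced, and reads with or without upstream sequence gave the cleavage status.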

In order of falling self-cleavage:
1. CCGCCUAACACUGCCAAUGCCGGUCCCAAGCCCGGAGAACAGUGGAGGGGGCGG  0.12
2. CCGCCUAACACUGCCAAUGCCGGUCCCAAGCCCGGAUAACAGUGGAGGGGGCGU  0.12
3. CCGCCUAACACUGCCAAUGCCGGUCCCAAGCCCGGAUAACAGUGGAGGGGGAGG  0.11
4. CCGCCUAACACUGCCAAUGCCGGUCCCAAGCCCGGAUAACAGUGGAGGGGGUGG  0.1
5. CCGCCUAACACUGCCAAUGCCGGUCCCAAGCCCGGAUAACAGUGGAGGGGGCGA  0.09
6. CCGCCUAACACUGCCAAUGCCGGUCCCAAGCCCGGAUAACAGUAGAGGGGGCGG  0.09
7. CCGCCUAACACUGCCAAUGCCGGUCCCAAGCCCGGAUAACAGUCGAGGGGGCGG  0.09
8. CCGCCUAACACUGCCAAUGCCGGUCCCAAGCCCGGAUAACAGUGGAGGGGGGGG  0.09
9. CCGCCUAACACUGCCAAUGCCGGUCCCAAGCCCGAAUAACAGUGGAGGGGGCGG  0.08
10. CCGCCUAACACUGCCAAUGCCGGUCCCAAGCCCGUAUAACAGUGGAGGGGGCGG  0.08
11. CCGCCUAACACUGCCAAUGCCGGUCCCAAGCCCGGAUAACAGUGGAGGGAGCGG  0.08
12. CCGCCUAACACUGCCAAUGCCGGUCCCAAGCCCGGACAACAGUGGAGGGGGCGG  0.07
13. CCGCCUAACACUGCCAAUGCCGGUCCCAAGCCCGGAAAACAGUGGAGGGGGCGG  0.07
14. CCGCCUAACACUGCCAAUGCCGGUCCCAAGCCCGGAUAACAGUGGAGGGGGCGC  0.07
15. CCGCCUAACACUGCCAAUGCCGGUCCCAAGCCCGGAUAACAGUGGAGGGUGCGG  0.07
16. CCGCCUAACACUGCCAAUGCCGGUCCCAAGCCCGGAUAACAGUGGAGGGCGCGG  0.07
17. CCGCCUAACACUGCCAAUGCCGGUCCCAAGCCCGGAUAACAGAGGAGGGGGCGG  0.07
18. CCGCCUAACACUGCCAAUGCCGGUCCCAAGCCCGGAUAACAGGGGAGGGGGCGG  0.07
19. CCGCCUAACACUGCCAAUGCCGGUCCCAAGCCCGGAUAACAGCGGAGGGGGCGG  0.07
20. CCGCCUAACACUGCCAAUGCCGGUCCCAAGUCCGGAUAACAGUGGAGGGGGCGG  0.06
21. CCGCCUAACACUGCCAAUGCCGGUCCCAAGCCCGGAUAACAGUUGAGGGGGCGG  0.06
22. CCGCCUAACACUGCCAAUGCCGAUCCCAAGCCCGGAUAACAGUGGAGGGGGCGG  0.06
23. CCGCCUAACACUGCCAAUGCCGGUCCCAAGCCCGGAUAACAGUGGAGGGGUCGG  0.06
24. CCGCCUAACACUGCCAAUGCCGGUCCCAAGCCCGGAUAACAGUGGAGGGGACGG  0.06
25. CCGCCUAACACUGCCAAUGCCGGUCCCAAGCCCGGAUAACAGUGGAAGGGGCGG  0.05
26. CCGCCUAACACUGCCAAUGCCGGUCCCAAGCCAGGAUAACAGUGGAGGGGGCGG  0.05
27. CCGCCUAACACUGCCAAUGCCGGUCCCAAGCCCGCAUAACAGUGGAGGGGGCGG  0.05
28. CCGCCUAACACUGCCAAUGCCGGUCCCAAGCCCGGAUAACAGUGGAUGGGGCGG  0.04
29. CCGCCUAACACUGCCAAUGCCGGUCCCAAGCCUGGAUAACAGUGGAGGGGGCGG  0.04
30. CCGCCUAACACUGCCAAUGCCGGUCCCAAGCACGGAUAACAGUGGAGGGGGCGG  0.04
31. CCGCCUAACACUGCCAAUGCCGGACCCAAGCCCGGAUAACAGUGGAGGGGGCGG  0.04
32. CCGCCUAACACUGCCAAUGCCGGUCCCAAGCCCGGAUAACAGUGGAGGGGCCGG  0.04
33. CCGCCUAACACUGCCAAUGCCGGUCCCAAGCCCGGAUAACAGUGGACGGGGCGG  0.03
34. CCGCCUAACACUACCAAUGCCGGUCCCAAGCCCGGAUAACAGUGGAGGGGGCGG  0.03
35. CCGCCUAACACUGCCAAUGCCGGUCCCAAGCUCGGAUAACAGUGGAGGGGGCGG  0.03
36. CCGCCUAACACUGCCAAUGCCGGUCCCAAGCGCGGAUAACAGUGGAGGGGGCGG  0.03
37. CCGCCUAACACUGCCAAUGCCGGCCCCAAGCCCGGAUAACAGUGGAGGGGGCGG  0.03
38. CCGCCUAACACUGCCAAUGCCGGUCCCAAGCCCGGAUAACAGUGGAGUGGGCGG  0.03
39. CCGCCUAACACUGCCAAUGCCGGUCCCAAGCCGGGAUAACAGUGGAGGGGGCGG  0.02
40. CCGCCUAACACUGCCAAUGCCGGUCCCAAGGCCGGAUAACAGUGGAGGGGGCGG  0.02
41. CCGCCUAACACUGCCAAUGCCGGUCCCAAGACCGGAUAACAGUGGAGGGGGCGG  0.02
42. CCGCCUAACACUGCCAAUGCCGUUCCCAAGCCCGGAUAACAGUGGAGGGGGCGG  0.02
43. CCGCCUAACACUGCCAAUGCCGCUCCCAAGCCCGGAUAACAGUGGAGGGGGCGG  0.02
44. CCGCCUAACACUGCCAAUGCCGGUCCCAAGCCCGGAUAACAGUGGAGAGGGCGG  0.02
45. CCGCCUAACACUGCCAAUGCCGGUCCCAAGCCCGGAUAACAGUGGAGCGGGCGG  0.02
46. CCGCCUAACACUUCCAAUGCCGGUCCCAAGCCCGGAUAACAGUGGAGGGGGCGG  0.01
47. CCGCCUAACACUCCCAAUGCCGGUCCCAAGCCCGGAUAACAGUGGAGGGGGCGG  0.01
48. CCGCCUAACACUGCCAAUGCCGGGCCCAAGCCCGGAUAACAGUGGAGGGGGCGG  0.01
